# Published values of several laboratories.
# Protocols differ between the studies behind these lines.
# Target: 5-hydroxytryptamine receptor 2A (HTR2A, Homo sapiens, UniProt P28223)
# Tested at: 10 µM
SMILES,test,quantity,value
COCCN(CCOC)C(=O)[C@@]12C[C@@H]1[C@@H](n1cnc3c(NC(C4CC4)C4CC4)nc(Cl)nc31)[C@H](O)[C@@H]2O,"ligand displacement, radioligand",inhibition,0%
Nc1ncc(-c2nc(N3CCOCC3)nc(N3CCOCC3)n2)c(C(F)F)n1,"cell-free assay, radioligand",remaining signal,98.1%
CCN(CC)CCCC[C@H](NC(=O)[C@H](CC(C)C)NC(=O)[C@H](C)NC(=O)[C@H](Cc1ccccc1)NC(=O)c1ccc(C(C)(C)C)cc1)C(=O)N[C@@H](CO)C(=O)OC,"ligand displacement, radioligand",inhibition,39%
COc1cc2c3c(c1OC)-c1cc4c(cc1CC3N(C)CC2)OCO4 (racemic),"ligand displacement, radioligand",inhibition,89.3%
Clc1ccc2c(C3CCN(CCc4c[nH]c5ccccc45)CC3)c[nH]c2c1,"ligand displacement, radioligand",inhibition,99%
Nc1c(C(=O)NCc2ccc(C(=O)NCCCC3CCCCC3)cc2)cnn1-c1ccccc1,ligand displacement,inhibition,23.7%
CSC[C@@]12C[C@@H]1[C@@H](n1cnc3c(NC(C4CC4)C4CC4)nc(I)nc31)[C@H](O)[C@@H]2O,"ligand displacement, radioligand",inhibition,24%
COCc1c(-c2cc3cc(C)cc(OC)c3s2)c2c(N)ncnn2c1CN1CCNC(=O)C1,"ligand displacement, radioligand",inhibition,23%
COCCN(CCOC)C(=O)[C@@]12C[C@@H]1[C@@H](n1cnc3c(N)nc(Cl)nc31)[C@H](O)[C@@H]2O,"ligand displacement, radioligand",inhibition,3%
CCc1ccccc1C(=O)Nc1n[nH]c2c(C)c(F)c(C3C(C#N)=C(C)N(C)C(C)=C3C#N)cc12,ligand displacement,inhibition,14.8%
